According to ChEMBL document CHEMBL1914459 (Bioorg Med Chem Lett, 2011):
Active and inactive are the calls of the source. The calls are words filed in the database; no cut-off is given here.

Tests used:
[1] = biological target: T1, Prostaglandin D2 receptor 2 (Homo sapiens, UniProt Q9Y5Y4); assay: Antagonist activity against human CRTh2 receptor in human eosinophils assessed as inhibition of DK-PGD2-induced CD11b expression; type: functional
T1 sequence (Q9Y5Y4 whole entry): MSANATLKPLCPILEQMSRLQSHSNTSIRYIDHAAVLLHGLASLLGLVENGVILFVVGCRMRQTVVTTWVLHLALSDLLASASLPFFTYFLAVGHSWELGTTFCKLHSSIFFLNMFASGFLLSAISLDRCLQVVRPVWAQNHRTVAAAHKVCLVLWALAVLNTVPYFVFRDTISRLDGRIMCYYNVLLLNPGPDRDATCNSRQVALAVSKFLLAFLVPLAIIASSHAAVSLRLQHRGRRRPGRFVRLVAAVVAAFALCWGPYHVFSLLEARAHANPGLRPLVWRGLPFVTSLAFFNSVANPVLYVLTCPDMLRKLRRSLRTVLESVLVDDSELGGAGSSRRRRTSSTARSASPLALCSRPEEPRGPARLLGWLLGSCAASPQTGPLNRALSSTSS

Cytochrome P450 3A4 = Cytochrome P450 3A4 (Homo sapiens, UniProt P08684); assay: Inhibition of CYP3A4; type: ADME
[2] = biological target: T1, Prostaglandin D2 receptor 2; assay: Displacement of [3H]PGD2 from human CRTH2 receptor
How it was run: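 Radioligand binding with ³H-PGD₂ as the labelled ligand; IC₅₀ reported as mean of n >2 measurements.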

[3] = Clearance in Sprague-Dawley rat at 1 mg/kg, iv; type: ADME, organism-based; parameters: dose 1 mg/kg, route intravenous; details: in vivo
[4] = Oral bioavailability in Sprague-Dawley rat at 4 mg/kg; type: ADME, organism-based; details: in vivo
[5] = Inhibition of human recombinant aldose reductase 2 after 15 mins by spectrophotometry analysis
Cytochrome P450 2D6 = Cytochrome P450 2D6 (Homo sapiens, UniProt P10635); assay: Inhibition of CYP2D6; type: ADME
[6] = Intrinsic clearance in rat hepatocytes assessed as per 1 x 10^6 cells
[7] = biological target: Prostaglandin G/H synthase 1 (Homo sapiens) (UniProt P23219); assay: Inhibition of COX1 assessed as inhibition of arachidonic acid-induced platelet aggregation at >/= 1 uM
Cytochrome P450 2C9 = Cytochrome P450 2C9 (Homo sapiens, UniProt P11712); assay: Inhibition of CYP2C9; type: ADME
[8] = Volume of distribution at steady state in Sprague-Dawley rat at 1 mg/kg, iv; type: ADME, organism-based; parameters: dose 1 mg/kg, route intravenous; details: in vivo, read-out: Vdss
[9] = Half life in Sprague-Dawley rat at 1 mg/kg, iv; type: ADME, organism-based; parameters: dose 1 mg/kg, route intravenous; details: in vivo
[10] = Lipophilicity, log D of the compound at pH 7.4; details: buffer
[11] = biological target: T2, Prostaglandin D2 receptor (Homo sapiens) (UniProt Q13258); assay: Antagonist activity at prostanoid DP1 receptor; type: functional
T2 sequence (whole entry): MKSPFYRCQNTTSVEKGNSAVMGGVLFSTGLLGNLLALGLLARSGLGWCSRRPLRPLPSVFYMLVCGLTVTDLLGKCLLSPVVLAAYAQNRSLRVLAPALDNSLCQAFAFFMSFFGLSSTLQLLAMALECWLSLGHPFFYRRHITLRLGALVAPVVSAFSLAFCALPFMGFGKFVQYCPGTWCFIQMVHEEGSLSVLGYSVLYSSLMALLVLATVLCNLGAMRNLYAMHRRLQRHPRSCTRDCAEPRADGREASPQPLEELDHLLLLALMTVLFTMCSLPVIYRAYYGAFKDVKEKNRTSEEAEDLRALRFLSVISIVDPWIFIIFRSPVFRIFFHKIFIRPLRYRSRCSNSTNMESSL

Cytochrome P450 1A2 = biological target: T3, Cytochrome P450 1A2 (Homo sapiens, UniProt P05177); assay: Inhibition of CYP1A2; type: ADME
T3 sequence (P05177 whole entry): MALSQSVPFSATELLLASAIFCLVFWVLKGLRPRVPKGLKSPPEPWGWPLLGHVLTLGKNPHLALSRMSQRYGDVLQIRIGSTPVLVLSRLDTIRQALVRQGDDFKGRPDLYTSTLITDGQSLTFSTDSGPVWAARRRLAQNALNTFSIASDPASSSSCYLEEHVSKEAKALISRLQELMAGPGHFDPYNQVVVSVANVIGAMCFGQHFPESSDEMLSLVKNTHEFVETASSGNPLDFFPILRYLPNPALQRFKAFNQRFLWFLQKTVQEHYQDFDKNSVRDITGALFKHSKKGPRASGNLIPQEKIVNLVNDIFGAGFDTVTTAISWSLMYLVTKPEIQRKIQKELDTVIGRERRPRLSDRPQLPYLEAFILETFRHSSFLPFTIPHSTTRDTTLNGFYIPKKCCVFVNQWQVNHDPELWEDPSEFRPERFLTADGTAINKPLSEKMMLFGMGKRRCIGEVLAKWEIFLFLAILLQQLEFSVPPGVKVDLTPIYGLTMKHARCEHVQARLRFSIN

[12] = biological target: T4, Thromboxane A2 receptor (Homo sapiens) (UniProt P21731); assay: Antagonist activity at prostanoid TP receptor assessed as inhibition of arachidonic acid-induced platelet aggregation at >/= 1 uM; type: functional
T4 sequence (whole entry): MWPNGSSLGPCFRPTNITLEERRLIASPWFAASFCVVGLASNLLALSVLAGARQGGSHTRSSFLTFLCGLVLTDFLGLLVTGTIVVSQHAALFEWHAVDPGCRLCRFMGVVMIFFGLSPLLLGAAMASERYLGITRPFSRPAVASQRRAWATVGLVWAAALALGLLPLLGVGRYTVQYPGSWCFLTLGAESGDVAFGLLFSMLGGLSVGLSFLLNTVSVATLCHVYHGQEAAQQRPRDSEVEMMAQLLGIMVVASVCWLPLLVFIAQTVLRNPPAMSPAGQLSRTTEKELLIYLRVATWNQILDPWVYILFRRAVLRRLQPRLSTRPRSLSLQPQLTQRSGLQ

Chain of Cytochrome P450 3A4 (P08684 whole entry): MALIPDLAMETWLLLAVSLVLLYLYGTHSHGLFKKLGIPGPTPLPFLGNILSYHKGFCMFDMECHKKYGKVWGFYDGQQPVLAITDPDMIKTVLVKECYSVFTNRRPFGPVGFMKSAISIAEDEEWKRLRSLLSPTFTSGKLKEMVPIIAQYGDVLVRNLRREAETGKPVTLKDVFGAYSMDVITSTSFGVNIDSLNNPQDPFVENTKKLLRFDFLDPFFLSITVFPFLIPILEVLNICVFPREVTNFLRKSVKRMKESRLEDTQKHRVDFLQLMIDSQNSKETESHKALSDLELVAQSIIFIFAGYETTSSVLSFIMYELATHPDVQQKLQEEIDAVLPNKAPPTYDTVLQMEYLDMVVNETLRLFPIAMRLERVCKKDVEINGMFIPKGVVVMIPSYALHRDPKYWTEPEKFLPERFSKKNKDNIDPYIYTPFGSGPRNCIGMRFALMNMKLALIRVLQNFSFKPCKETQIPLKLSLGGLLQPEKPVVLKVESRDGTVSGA
Chain of Prostaglandin G/H synthase 1 (Homo sapiens) (P23219 whole entry): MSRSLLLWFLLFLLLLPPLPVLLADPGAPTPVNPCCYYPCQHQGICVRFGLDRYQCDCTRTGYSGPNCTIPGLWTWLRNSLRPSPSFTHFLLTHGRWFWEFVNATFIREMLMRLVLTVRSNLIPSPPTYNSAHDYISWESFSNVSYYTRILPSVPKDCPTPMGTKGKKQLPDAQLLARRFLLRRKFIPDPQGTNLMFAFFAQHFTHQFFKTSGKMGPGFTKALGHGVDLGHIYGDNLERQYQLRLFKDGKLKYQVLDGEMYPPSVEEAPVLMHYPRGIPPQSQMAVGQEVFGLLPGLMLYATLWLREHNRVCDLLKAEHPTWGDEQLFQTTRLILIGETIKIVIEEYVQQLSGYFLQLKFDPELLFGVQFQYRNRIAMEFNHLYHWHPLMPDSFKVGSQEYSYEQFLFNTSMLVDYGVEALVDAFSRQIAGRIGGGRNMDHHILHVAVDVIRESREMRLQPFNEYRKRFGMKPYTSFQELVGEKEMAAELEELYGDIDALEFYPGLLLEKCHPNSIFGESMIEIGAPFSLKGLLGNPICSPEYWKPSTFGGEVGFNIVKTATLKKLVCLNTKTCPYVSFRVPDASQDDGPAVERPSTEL
Chain of Cytochrome P450 2D6 (P10635 whole entry): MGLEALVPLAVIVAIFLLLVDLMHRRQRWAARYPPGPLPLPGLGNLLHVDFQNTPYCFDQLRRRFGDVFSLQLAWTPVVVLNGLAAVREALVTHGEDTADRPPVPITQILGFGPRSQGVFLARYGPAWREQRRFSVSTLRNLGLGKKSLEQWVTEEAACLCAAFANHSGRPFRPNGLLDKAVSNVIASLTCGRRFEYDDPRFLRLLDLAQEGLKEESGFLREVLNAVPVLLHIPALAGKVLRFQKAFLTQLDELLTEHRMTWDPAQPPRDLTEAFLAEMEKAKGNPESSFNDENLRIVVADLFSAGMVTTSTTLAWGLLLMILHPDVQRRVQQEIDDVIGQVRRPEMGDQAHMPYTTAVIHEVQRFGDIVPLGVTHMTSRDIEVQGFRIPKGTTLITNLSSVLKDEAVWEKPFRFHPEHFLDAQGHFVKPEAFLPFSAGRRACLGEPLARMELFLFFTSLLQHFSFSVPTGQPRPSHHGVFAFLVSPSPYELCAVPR
Chain of Cytochrome P450 2C9 (P11712 whole entry): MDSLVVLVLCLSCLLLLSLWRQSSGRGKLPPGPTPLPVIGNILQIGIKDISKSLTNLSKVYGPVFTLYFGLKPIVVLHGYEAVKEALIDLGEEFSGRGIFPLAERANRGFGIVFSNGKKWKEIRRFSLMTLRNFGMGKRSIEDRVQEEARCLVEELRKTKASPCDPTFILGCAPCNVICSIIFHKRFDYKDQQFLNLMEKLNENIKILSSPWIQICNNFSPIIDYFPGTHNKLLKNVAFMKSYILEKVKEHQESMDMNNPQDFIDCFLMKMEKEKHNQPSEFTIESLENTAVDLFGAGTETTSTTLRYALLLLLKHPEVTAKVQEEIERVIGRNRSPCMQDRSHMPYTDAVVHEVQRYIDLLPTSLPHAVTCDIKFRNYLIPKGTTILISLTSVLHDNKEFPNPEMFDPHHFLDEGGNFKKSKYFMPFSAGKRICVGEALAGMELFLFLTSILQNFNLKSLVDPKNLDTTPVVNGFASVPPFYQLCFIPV

IC50 [1]: 10 nM
IC50 (Cytochrome P450 3A4): > 10 µM
IC50 [2]: 4.3 nM
clearance [3]: 4 mL/min/kg
bioavailability [4]: 63%
IC50 [5]: 2510 nM
IC50 (Cytochrome P450 2D6): > 10 µM
hepatocyte CLint [6]: 1 µL/min/1e6 cells
inhibition [7]: inactive
IC50 (Cytochrome P450 2C9): > 10 µM
Vd [8]: 0.5 L/kg
half-life [9]: 114 min
logD [10]: -0.2
Activity [11]: inactive
IC50 (Cytochrome P450 1A2): > 10 µM
inhibition [12]: inactive
SMILES: CC(=O)Nc1cccc2c1c(Sc1ccc(Cl)cc1)c(C)n2CC(=O)O [AZD1981]
